According to ChEMBL document CHEMBL2176925, “Novel ¹⁸F-labeled benzoxazole derivatives as potential positron emission tomography probes for imaging of cerebral β-amyloid plaques in Alzheimer's disease” (J Med Chem, 2012):

Assays:
[1] = test system: Stomach; test: Drug uptake in ddY mouse stomach assessed per organ at 370 kBq/100 ul, iv at 2 mins by gamma-counting analysis; assay type: ADME, organism-based; conditions: in vivo
How it was run: (§1)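 Normal male ddY mice (5 weeks, 20−22 g, n = 5) received 370 kBq of tracer in 100 μL saline with 5% EtOH via tail vein. Mice were sacrificed at set times after injection, and organs were excised, weighed and γ-counted against diluted injectate aliquots. Values are %ID per gram, except stomach and intestine as %ID per organ, given as mean ± SD of 5 mice.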

[2] = test system: Brain; test: Ratio of drug uptake in brain at 2 mins to drug uptake in 20 mins in transgenic C57BL6 mouse expressing APP Swedish mutant; assay type: ADME, tissue-based; conditions: in vivo
[3] = test system: Brain; test: Ratio of drug uptake in brain at 2 mins to drug uptake in 20 mins in wild type C57BL6 mouse; assay type: ADME, tissue-based; conditions: in vivo
[4] = test system: Blood; test: Drug uptake in ddY mouse blood at 370 kBq/100 ul, iv at 2 mins by gamma-counting analysis; assay type: ADME, organism-based; conditions: in vivo; how it was run: as §1
[5] = test system: Brain; test: Drug uptake in wild type C57BL6 mouse brain at 40.7 MBq, iv at 2 mins by microPET imaging; assay type: ADME, organism-based; conditions: in vivo
[6] = test system: Blood; test: Drug uptake in ddY mouse blood at 370 kBq/100 ul, iv at 10 mins by gamma-counting analysis; assay type: ADME, organism-based; conditions: in vivo; how it was run: as §1
[7] = test system: Spleen; test: Drug uptake in ddY mouse spleen at 370 kBq/100 ul, iv at 30 mins by gamma-counting analysis; assay type: ADME, organism-based; conditions: in vivo, 0.5 h; how it was run: as §1
[8] = test system: Intestine; test: Drug uptake in ddY mouse intestine at 370 kBq/100 ul, iv at 2 mins by gamma-counting analysis; assay type: ADME, organism-based; conditions: in vivo; how it was run: as §1
[9] = Displacement of [125I]IMPY from amyloid beta (1 to 42) fibrils after 2 hrs by gamma-counting analysis
How it was run: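 Competition binding with aggregated Aβ1-42 fibrils (60 nM final) and [125I]IMPY. Inhibitors were tested at 10⁻⁵–10⁻¹⁰ M (in ethanol) in 0.2 M PBS, pH 7.4, 1 mL, for 2 h at 37 °C with shaking. Nonspecific binding was defined with 1 μM IMPY. Bound ligand was collected by GF/B filtration and γ-counted. Ki was derived from IC50 via Cheng–Prusoff.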

[10] = test system: Kidney; test: Drug uptake in ddY mouse kidney at 370 kBq/100 ul, iv at 30 mins by gamma-counting analysis; assay type: ADME, organism-based; conditions: in vivo, 0.5 h; how it was run: as §1
[11] = test system: Bone; test: Drug uptake in ddY mouse bone at 370 kBq/100 ul, iv at 10 mins by gamma-counting analysis; assay type: ADME, organism-based, Bone element; conditions: in vivo; how it was run: as §1
[12] = test system: Brain; test: Drug uptake in transgenic C57BL6 mouse brain expressing APP Swedish mutant at 40.7 MBq, iv at 2 mins by microPET imaging; assay type: ADME, organism-based; conditions: in vivo
[13] = test system: Brain; test: Drug uptake in wild type C57BL6 mouse brain at 370 kBq/100 ul after 1 hr by autoradiographic analysis; assay type: ADME, tissue-based; conditions: in vitro
How it was run: (§2)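 Paraffin sections of brain were used: C57BL6 mice (wild-type, 12 months), human AD (person) and normal human. Sections were deparaffinized through xylene and graded ethanol, then equilibrated 30 min in PBS (0.2 M, pH 7.4). Incubated 1 h at room temperature with tracer, 370 kBq/100 μL, washed 1 min in 50% ethanol and rinsed with water. Imaging plate exposed overnight. Plaques confirmed by thioflavin-S or anti-Aβ1-42 monoclonal immunostaining.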

[14] = test system: Stomach; test: Drug uptake in ddY mouse stomach assessed per organ at 370 kBq/100 ul, iv at 30 mins by gamma-counting analysis; assay type: ADME, organism-based; conditions: in vivo, 0.5 h
How it was run: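 Male ddY mice (5 weeks, 20−22 g, n = 5) received tracer in saline with 5% EtOH, 370 kBq/100 μL, by tail vein. Killed at set times after dosing. Stomach removed, weighed and γ-counted against diluted aliquots of the injected dose. Reported as % injected dose per organ, mean ± SD of 5 mice.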

[15] = test system: Brain; test: Drug uptake in healthy human brain at 370 kBq/100 ul after 1 hr by autoradiographic analysis; assay type: ADME, tissue-based; how it was run: as §2
[16] = test system: Brain; test: Drug uptake in wild type C57BL6 mouse brain at 40.7 MBq, iv up to 60 mins by microPET imaging; assay type: ADME, organism-based; conditions: in vivo, 1 h
[17] = test system: Spleen; test: Drug uptake in ddY mouse spleen at 370 kBq/100 ul, iv at 10 mins by gamma-counting analysis; assay type: ADME, organism-based; conditions: in vivo; how it was run: as §1
[18] = test system: Hippocampus; test: Drug uptake in transgenic C57BL6 mouse hippocampus expressing APP Swedish mutant at 40.7 MBq, iv at 60 mins by microPET imaging; assay type: ADME, organism-based; conditions: in vivo, 1 h
[19] = test system: Cortex; test: Drug uptake in transgenic C57BL6 mouse cortex expressing APP Swedish mutant at 40.7 MBq, iv at 60 mins by microPET imaging; assay type: ADME, organism-based; conditions: in vivo, 1 h
[20] = test system: Liver; test: Drug uptake in ddY mouse liver at 370 kBq/100 ul, iv at 60 mins by gamma-counting analysis; assay type: ADME, organism-based; conditions: in vivo, 1 h; how it was run: as §1

Row | Drug uptake [1] | Ratio [2] | Ratio [3] | Drug uptake [4] | Drug uptake [5] | Drug uptake [6] | Drug uptake [7] | Drug uptake [8] | Ki [9] | Drug uptake [10] | Drug uptake [11] | Drug uptake [12] | Drug uptake [13] | Drug uptake [14] | Drug uptake [15] | Drug uptake [16] | Drug uptake [17] | Drug uptake [18] | Drug uptake [19] | Drug uptake [20] | SMILES
1 | 1.59 %ID | 1.21 | 1.77 | 4.76 % ID/g | Active | 3.46 % ID/g | 3.92 % ID/g | 11.33 % ID/g | 9.3 nM | 6.84 % ID/g | 2.32 % ID/g | Active | Not Active | 1.85 %ID | Not Active | Not Active | 4.22 % ID/g | Active | Active | 13.06 % ID/g | CNc1ccc(-c2nc3cc(OCCOCCOCC[18F])ccc3o2)cc1
2 | 1.1 %ID | – | – | 3.24 % ID/g | – | 2.26 % ID/g | 2.53 % ID/g | 4.8 % ID/g | 3.9 nM | 4.08 % ID/g | 1.07 % ID/g | – | Not Active | 1.51 %ID | Not Active | – | 2.88 % ID/g | – | – | 6.92 % ID/g | CN(C)c1ccc(-c2nc3cc(OCCOCCOCC[18F])ccc3o2)cc1
